ChEMBL document CHEMBL4033781 (J Med Chem, 2018)
The source made the active and inactive calls. No cut-off for these calls is given here.

Legend:
[1] = biological target: T1, Voltage-gated inwardly rectifying potassium channel KCNH2 (Homo sapiens, UniProt Q12809); assay: Displacement of Tracer Red from human ERG expressed in cell membranes up to 60 uM by fluorescence polarization assay
Summary of the method: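 Competitive fluorescence polarization displacement of a fluorescently tagged hERG ligand used membranes from cells stably expressing hERG. Compounds were tested up to 60 μM.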

[2] = biological target: Sodium/potassium-transporting ATPase subunit alpha-4 (Rattus norvegicus) (UniProt Q64541); assay: Inhibition of Na+/K+-ATPase alpha4 in Long Evans rat cauda epididymis sperm assessed as reduction in total sperm motility at 10^-12 to 10^-4 M after 1 hr by SYTO staining based microscopic method
Chain of Sodium/potassium-transporting ATPase subunit alpha-4 (Rattus norvegicus) (Q64541 whole entry): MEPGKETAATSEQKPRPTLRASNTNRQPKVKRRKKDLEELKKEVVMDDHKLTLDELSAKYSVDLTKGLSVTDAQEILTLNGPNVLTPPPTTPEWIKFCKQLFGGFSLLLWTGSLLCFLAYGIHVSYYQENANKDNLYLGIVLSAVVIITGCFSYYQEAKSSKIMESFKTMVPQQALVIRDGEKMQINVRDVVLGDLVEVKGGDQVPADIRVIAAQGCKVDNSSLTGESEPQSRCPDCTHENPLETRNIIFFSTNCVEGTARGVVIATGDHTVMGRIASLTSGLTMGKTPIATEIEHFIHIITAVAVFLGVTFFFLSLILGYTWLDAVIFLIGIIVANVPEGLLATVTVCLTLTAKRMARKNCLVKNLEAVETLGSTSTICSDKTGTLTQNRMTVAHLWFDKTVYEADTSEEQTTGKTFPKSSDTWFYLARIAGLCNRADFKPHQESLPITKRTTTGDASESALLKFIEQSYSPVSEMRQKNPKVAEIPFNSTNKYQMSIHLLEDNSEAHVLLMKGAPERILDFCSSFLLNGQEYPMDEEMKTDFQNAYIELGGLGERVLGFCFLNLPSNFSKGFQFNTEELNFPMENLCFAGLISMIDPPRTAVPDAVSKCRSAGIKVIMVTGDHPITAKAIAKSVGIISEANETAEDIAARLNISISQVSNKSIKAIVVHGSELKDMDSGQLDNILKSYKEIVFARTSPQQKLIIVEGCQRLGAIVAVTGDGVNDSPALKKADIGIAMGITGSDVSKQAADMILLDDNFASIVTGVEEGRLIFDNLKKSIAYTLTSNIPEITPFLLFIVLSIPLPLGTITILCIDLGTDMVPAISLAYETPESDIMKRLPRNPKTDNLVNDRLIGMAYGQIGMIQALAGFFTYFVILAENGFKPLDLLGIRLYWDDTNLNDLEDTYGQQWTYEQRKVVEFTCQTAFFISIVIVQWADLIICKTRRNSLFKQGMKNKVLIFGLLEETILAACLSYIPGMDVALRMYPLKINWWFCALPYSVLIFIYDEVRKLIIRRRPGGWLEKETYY

[3] = biological target: Sodium/potassium-transporting ATPase subunit alpha-4 (Rattus norvegicus) (UniProt Q64541); assay: Inhibition of Na+/K+-ATPase alpha4 in Long Evans rat cauda epididymis sperm assessed as reduction in sperm progressive motility at 10^-12 to 10^-4 M after 1 hr by SYTO staining based microscopic method
MCF7 = assay: Antiproliferative activity against human MCF7 cells up to 100 uM after 72 hrs by AlamarBlue assay; format: cell-based; settings: mcf7, 72 h
[4] = biological target: Sodium/potassium-transporting ATPase subunit alpha-4 (Rattus norvegicus) (UniProt Q64541); assay: Inhibition of Na+/K+-ATPase alpha4 in Long Evans rat cauda epididymis sperm assessed as reduction in sperm average path velocity at 10^-12 to 10^-4 M after 1 hr by SYTO staining based microscopic method
[5] = biological target: Sodium/potassium-transporting ATPase subunit alpha-4 (Rattus norvegicus) (UniProt Q64541); assay: Inhibition of Na+/K+-ATPase alpha4 in Long Evans rat cauda epididymis sperm assessed as reduction in sperm motility at 10^-8 M preincubated for 1 hr followed by compound washout measured up to 2 hrs by SYTO staining based microscopic method
Summary of the method: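 Rat cauda epididymal sperm in modified Tyrode's medium were treated with or without compound. Motility was measured by SYTO 21/CASA before and after three washes in modified Tyrode's medium, at times up to 2 h. Values are mean ± SEM of three determinations.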

[6] = biological target: Na+/K+ ATPase alpha-2/beta-1 (Rattus norvegicus, UniProt P06686+P07340); assay: Inhibition of recombinant rat Na+/K+-ATPase alpha2/beta1 expressed in baculovirus infected insect Sf9 cell membranes using [gamma-32P]ATP as substrate preincubated for 20 mins followed by substrate addition measured after 30 mins by liquid scintillation counting
Summary of the method: (§1)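 Rat α/β1 isoforms were expressed in baculovirus-infected Sf9 cells (72 h, 27 °C), washed in 10 mM imidazole-HCl pH 7.5 with 1 mM EGTA, and homogenised. Homogenates were assayed in 120 mM NaCl, 30 mM KCl, 3 mM MgCl₂, 0.2 mM EGTA and 30 mM Tris-HCl pH 7.4. Reactions were started with 2 mM γ[³²P]-ATP (final) and run 30 min at 37 °C. Released ³²Pi was extracted as phosphomolybdate into isobutanol and scintillation counted. IC50 came from single-site dose–response fits.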

[7] = biological target: Na+/K+ ATPase alpha-3/beta-1 (Rattus norvegicus, UniProt P06687+P07340); assay: Inhibition of recombinant rat Na+/K+-ATPase alpha3/beta1 expressed in baculovirus infected insect Sf9 cell membranes using [gamma-32P]ATP as substrate preincubated for 20 mins followed by substrate addition measured after 30 mins by liquid scintillation counting; summary of the method: as §1
[8] = biological target: Sodium/potassium-transporting ATPase subunit alpha-4 (Rattus norvegicus) (UniProt Q64541); assay: Inhibition of Na+/K+-ATPase alpha4 in Long Evans rat cauda epididymis sperm assessed as reduction in sperm curvilinear velocity at 10^-12 to 10^-4 M after 1 hr by SYTO staining based microscopic method
[9] = biological target: Sodium/potassium-transporting ATPase subunit alpha-4 (Rattus norvegicus) (UniProt Q64541); assay: Inhibition of Na+/K+-ATPase alpha4 in Long Evans rat cauda epididymis sperm assessed as reduction in sperm beat cross frequency at 10^-12 to 10^-4 M after 1 hr by SYTO staining based microscopic method
[10] = biological target: Na+/K+ ATPase alpha-1/beta-1 (Rattus norvegicus, UniProt P06685+P07340); assay: Inhibition of recombinant rat Na+/K+-ATPase alpha1/beta1 expressed in baculovirus infected insect Sf9 cell membranes using [gamma-32P]ATP as substrate preincubated for 20 mins followed by substrate addition measured after 30 mins by liquid scintillation counting
Summary of the method: as §1, with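 “counted. Activity was taken as the 1 mM ouabain-sensitive fraction.” for “counted.”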

[11] = biological target: Sodium/potassium-transporting ATPase subunit alpha-4 (Rattus norvegicus) (UniProt Q64541); assay: Inhibition of Na+/K+-ATPase alpha4 in Long Evans rat cauda epididymis sperm assessed as reduction in sperm average path linearity at 10^-12 to 10^-4 M after 1 hr by SYTO staining based microscopic method
[12] = biological target: Sodium/potassium-transporting ATPase subunit alpha-4 (Rattus norvegicus) (UniProt Q64541); assay: Inhibition of Na+/K+-ATPase alpha4 in Long Evans rat cauda epididymis sperm assessed as reduction in sperm straight line velocity at 10^-12 to 10^-4 M after 1 hr by SYTO staining based microscopic method
[13] = biological target: T1, Voltage-gated inwardly rectifying potassium channel KCNH2; assay: Displacement of Tracer Red from human ERG expressed in cell membranes by fluorescence polarization assay
Summary of the method: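 Competitive fluorescence polarization binding assay using membranes from cells stably expressing hERG, measuring displacement of a fluorescently tagged hERG ligand. Test compounds were run at concentrations up to 60 μM.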

Liver [14] = assay: Metabolic stability in mouse liver S9 fraction assessed as parent compound remaining at 1 uM after 60 mins relative to control; format: ADME, tissue-based; settings: s9, 1 h
[15] = Metabolic stability in monkey liver S9 fraction assessed as parent compound remaining at 1 uM after 60 mins relative to control; format: ADME, tissue-based, Macaca mulatta; settings: rhesus monkey, s9, 1 h
Rattus norvegicus [16] = assay: Inhibition of rat sperm total motility at 5 mg/kg administered daily via oral gavage for 6 to 12 days by SYTO staining based microscopic method relative to control; format: functional
Summary of the method: (§2)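 Male rats were dosed daily by oral gavage, either at 5, 10 or 20 mg/kg for 3 days, or at 5 mg/kg for 3, 6, 9 or 12 days. Animals were then sacrificed and cauda epididymal sperm collected. Total and progressive motility were measured by CASA and compared with untreated controls. Values are mean ± SEM of three experiments.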

[17] = Apparent permeability from basolateral side to apical side in human Caco2 cells at 1 uM after 60 mins by HPLC-MS analysis; format: ADME, cell-based; settings: caco-2, 1 h
Rattus norvegicus [18] = assay: Inhibition of rat sperm progressive motility at 5 mg/kg administered daily via oral gavage for 6 to 12 days by SYTO staining based microscopic method relative to control; format: functional; summary of the method: as §2
Liver [19] = assay: Metabolic stability in human liver S9 fraction assessed as parent compound remaining at 1 uM after 60 mins relative to control; format: ADME, tissue-based; settings: s9, 1 h
Rattus norvegicus [20] = assay: Inhibition of rat sperm movement at 20 mg/kg administered via oral gavage for 3 days by SYTO staining based microscopic method relative to control; format: functional; settings: 72 h; summary of the method: as §2
Liver [21] = assay: Metabolic stability in rat liver S9 fraction assessed as parent compound remaining at 1 uM after 60 mins relative to control; format: ADME, tissue-based; settings: s9, 1 h
[22] = Apparent permeability from apical side to basolateral side in human Caco2 cells at 1 uM after 60 mins by HPLC-MS analysis; format: ADME, cell-based; settings: caco-2, 1 h
Summary of the method: (§3)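 Caco-2 monolayers were grown on Transwell filters, with test compound at 1 × 10^-6 M. Apical-to-basolateral flux was run at 37 °C with shaking, at pH 6.5 apical and pH 7.4 basolateral. Donor was sampled over 0–60 min and receiver at 60 min. Compound was quantified by full-scan HPLC-MS. Apparent permeability and percent recovery were derived from two determinations.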

Rattus norvegicus [23] = assay: Inhibition of rat sperm progressive motility at 5 mg/kg administered daily via oral gavage for 3 days by SYTO staining based microscopic method; format: functional, organism-based; summary of the method: as §2
[24] = Apparent permeability from basolateral side to apical side in human Caco2 cells assessed as drug recovery at 1 uM after 60 mins by HPLC-MS analysis; format: ADME, cell-based; settings: caco-2, 1 h
Liver [25] = assay: Metabolic stability in dog liver S9 fraction assessed as parent compound remaining at 1 uM after 60 mins relative to control; format: ADME, tissue-based, Canis lupus familiaris; settings: s9, 1 h
[26] = Apparent permeability from apical side to basolateral side in human Caco2 cells assessed as drug recovery at 1 uM after 60 mins by HPLC-MS analysis; format: ADME, cell-based; settings: caco-2, 1 h; summary of the method: as §3
Rattus norvegicus [27] = assay: Inhibition of rat sperm total motility at 5 mg/kg administered daily via oral gavage for 3 days by SYTO staining based microscopic method; format: functional, organism-based; summary of the method: as §2

T1 sequence (Q12809 whole entry): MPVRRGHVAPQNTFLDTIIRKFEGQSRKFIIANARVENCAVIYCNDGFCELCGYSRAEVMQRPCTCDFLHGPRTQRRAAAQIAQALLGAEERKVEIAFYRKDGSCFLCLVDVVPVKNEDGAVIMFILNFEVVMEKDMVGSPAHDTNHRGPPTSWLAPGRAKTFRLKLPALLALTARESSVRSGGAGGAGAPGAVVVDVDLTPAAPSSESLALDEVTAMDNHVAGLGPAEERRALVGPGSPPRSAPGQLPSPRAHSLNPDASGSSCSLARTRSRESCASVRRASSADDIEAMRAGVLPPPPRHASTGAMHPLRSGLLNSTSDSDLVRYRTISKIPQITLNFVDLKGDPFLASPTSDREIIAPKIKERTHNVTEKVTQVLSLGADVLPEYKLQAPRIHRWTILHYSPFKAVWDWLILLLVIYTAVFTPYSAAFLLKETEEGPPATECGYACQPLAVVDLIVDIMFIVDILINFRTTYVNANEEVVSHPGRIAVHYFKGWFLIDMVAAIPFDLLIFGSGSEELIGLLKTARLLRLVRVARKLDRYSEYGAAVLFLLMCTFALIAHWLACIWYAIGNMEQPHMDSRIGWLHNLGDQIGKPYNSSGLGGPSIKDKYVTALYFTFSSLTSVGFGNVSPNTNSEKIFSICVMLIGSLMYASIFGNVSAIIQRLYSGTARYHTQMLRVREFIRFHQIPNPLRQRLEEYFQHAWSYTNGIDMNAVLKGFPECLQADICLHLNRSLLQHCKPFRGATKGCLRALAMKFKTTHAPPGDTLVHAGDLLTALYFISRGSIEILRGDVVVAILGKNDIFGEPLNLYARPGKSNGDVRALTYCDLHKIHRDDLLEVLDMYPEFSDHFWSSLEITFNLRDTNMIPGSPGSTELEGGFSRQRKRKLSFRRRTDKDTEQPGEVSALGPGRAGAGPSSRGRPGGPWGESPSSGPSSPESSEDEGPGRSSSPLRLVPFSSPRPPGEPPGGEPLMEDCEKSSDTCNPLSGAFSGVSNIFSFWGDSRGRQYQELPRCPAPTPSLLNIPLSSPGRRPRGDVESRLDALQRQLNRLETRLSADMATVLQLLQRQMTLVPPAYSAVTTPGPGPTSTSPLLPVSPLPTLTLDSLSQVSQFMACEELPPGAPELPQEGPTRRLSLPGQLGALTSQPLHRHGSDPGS

Row | Structure (SMILES) | inhibition (INH) [1] | inhibition [2] | inhibition [3] | Activity (MCF7) | inhibition [4] | inhibition [5] | IC50 [6] [µM] | IC50 [7] [µM] | inhibition [8] | inhibition [9] | IC50 [10] [µM] | inhibition [11] | inhibition [12] | other results
1 | COCO[C@@H]1[C@H]2OC(C)(C)O[C@H]2[C@H](O[C@H]2C[C@H]3OC(C)(C)OC[C@]34[C@@H]3[C@@H](CC[C@]4(O)C2)[C@@]2(O)CC[C@H](CO)[C@@]2(C)C[C@H]3OCOC)O[C@H]1C | Not Active | Active | Active | Non-Toxic | Active | Active | > 100 | > 100 | Active | Active | > 100 | Active | Active | 
2 | C[C@@H]1O[C@@H](O[C@H]2C[C@@H](O)[C@]3(CO)[C@H]4[C@H](O)C[C@]5(C)[C@@H](C6=CC(=O)OC6)CC[C@]5(O)[C@@H]4CC[C@]3(O)C2)[C@H](O)[C@H](O)[C@H]1O [OUABAIN] |  |  |  |  |  |  |  |  |  |  |  |  |  | IC50 [13]: 5.8 µM
3 | COCO[C@H]1C[C@H]2OC(C)(C)OC[C@]23[C@@H]2[C@@H](CC[C@]3(O)C1)[C@@]1(OCOC)CC[C@H](CO)[C@@]1(C)C[C@H]2OCOC | Not Active | Active | Active | Non-Toxic | Active | Active | 6.6 | > 100 | Active | Active | > 100 | Active | Active | 
4 | C[C@]12C[C@@H](O)[C@H]3[C@@H](CC[C@]4(O)C[C@@H](O)C[C@@H](O)[C@]34CO)[C@@]1(O)CC[C@@H]2c1cn(Cc2ccccc2)nn1 | Not Active |  |  | Non-Toxic |  |  |  | > 100 |  |  | > 100 |  |  | Stability (Liver [14]): 76%; Stability [15]: 89%; inhibition in vivo at 5 mg/kg (Rattus norvegicus [16]): 40%; Papp [17]: 0.3 ×10⁻⁶ cm/s; inhibition in vivo at 5 mg/kg (Rattus norvegicus [18]): 50%; Stability (Liver [19]): 107%; inhibition in vivo at 20 mg/kg (Rattus norvegicus [20]): 50%; Stability (Liver [21]): 95%; Papp [22]: < 0.2 ×10⁻⁶ cm/s; inhibition (Rattus norvegicus [23]): Active; Drug recovery [24]: 98%; Stability (Liver [25]): 99%; Drug recovery [26]: 94%; inhibition (Rattus norvegicus [27]): Active
